Measurements from different studies.
Lines come from different studies, so protocols differ.
Target: Serine/threonine-protein kinase MRCK alpha (CDC42BPA, Homo sapiens, UniProt Q5VT25)

SMILES | assay | conditions | measurement | result
CCCOc1ccc(OC)c(F)c1C(=O)c1ccc(C(=O)N[C@@H]2CNC[C@H]2NC(=O)c2ccc3[nH]ncc3c2)cc1 | enzyme activity, inhibitor | 0.5 µM | remaining activity | 27%
C[C@H](NC(=O)c1cnc2n1[C@](C)(Cc1ccc(C#N)cc1)C(=O)N2c1cc(Cl)c(F)c(Cl)c1)C(=O)NC1(c2ccccn2)CC1 | cell-free assay, competition with immobilised ligand | 1 µM | remaining binding | 100%
O=C(Nc1cnn(-c2csc(C(=O)NC3COC3)c2)c1)Nc1c(F)cccc1Cl | enzyme activity, inhibitor | 5 µM | remaining activity | 99%
N#CC1(c2ccccn2)CCN(Cc2cc(C(=O)N3CCCC3)c(=O)n3ccccc23)CC1 | cell-free assay, competition with immobilised ligand | 1 µM | remaining binding | 84%
CC/C(=N\NC(=O)NCc1cccc(O)c1)c1ccc(O)c(C)c1O | enzyme activity, inhibitor | 0.1 µM | inhibition | 49.7%
CN1CC(Oc2cnc(C#N)cc2-c2ccn3nc(NC(=O)C4CC4)cc3c2)C1 | enzyme activity, inhibitor | 1 µM | inhibition | -14%
O=C1NC(=O)c2cc(Nc3ccc(F)cc3)c(Nc3ccc(F)cc3)cc21 | cell-free assay, inhibitor | 0.5 µM | remaining signal | 92.3%
COc1cc2ncnc(Nc3ccc(Oc4ccccc4)c(C)c3C)c2cc1OC | enzyme activity, inhibitor | 1 µM | inhibition | -6%
CNC(=O)c1cc(Oc2ccc(NC(=O)Nc3ccc(Cl)c(C(F)(F)F)c3)cc2)ccn1 | enzyme activity, inhibitor | 0.3 µM | inhibition | 9%
O=C(O)c1cc(-c2ccc(C3CCNCC3)cc2)c2ccc(-c3ccc(C(F)(F)F)cc3)cc2c1 | cell-free assay, competition with immobilised ligand | 1 µM | remaining binding | 100%
CS(=O)(=O)CCNCc1ccc(-c2ccc3ncnc(Nc4ccc(OCc5cccc(F)c5)c(Cl)c4)c3c2)o1 | cell-free assay | 0.5 µM | remaining signal | 88.2%
CN(C)c1ncnc(-c2ccc3nc(Nc4cc(CN5CCN(C(=O)CC(F)(F)F)CC5)ccn4)[nH]c3c2)c1Cl | cell-free assay, competition with immobilised ligand | 1 µM | remaining binding | 100%
CCN(CC)CCNC(=O)c1c(C)[nH]c(/C=C2\C(=O)Nc3ccc(F)cc32)c1C | enzyme activity, inhibitor | 10 µM | inhibition | 10%
CC1=C(C#N)[C@@H](c2ccc3[nH]nc(C)c3c2)C(C#N)=C(c2ccc(Cl)cc2)N1 | cell-free assay, competition with immobilised ligand | 1 µM | remaining binding | 82.2%
Cc1ccc(NC(=O)c2ccc(C)c(C(F)(F)F)c2)cc1C#Cc1nn(C2CCC(O)CC2)c2ncnc(N)c12 (stereo not drawn) | cell-free assay, inhibitor | 10 µM | remaining signal | 101%
